# Laboratory results reported in ChEMBL document CHEMBL5108074 (J Med Chem, 2022).
# pIC50: −log10 of the molar value.
# Experiments:
# [1] = Apparent permeability of the compound across apical side to basolateral side in human Caco-2 cells incubated for 1 hr by LC-MS/MS analysis; conditions: caco-2, 1 h
# [2] = Metabolic stability in human liver microsomes assessed as intrinsic clearance per mg of protein measured upto 60 mins in presence of NADPH regenerating system by LC-MS/MS analysis; assay type: ADME, Microsome; conditions: microsomes, 1 h
# [3] = Thermodynamic solubility of the compound in FaSSIF at 1 mg/ml at pH 6.5 using crystalline form of sample measured after 4 hrs; assay type: physicochemical; conditions: simulated gi fluid, pH 6.5, 4 h
# Summary of the method: (§1)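 Compound (nominal 1 or 100 mg/mL as free base) added to biorelevant medium preheated to 37 °C: FaSSGF at pH 1.6 or FaSSIF at pH 6.5. Vortexed, then shaken 4 h at 37 °C (~500 rpm). Centrifuged at 15000g for 10 min at 37 °C. Supernatant diluted and quantified against calibration standards. Crystalline material used where stated.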
# [4] = Thermodynamic solubility of the compound in FaSSIF at 1 mg/ml at pH 6.5 measured after 4 hrs; assay type: physicochemical; conditions: simulated gi fluid, pH 6.5, 4 h; summary of the method: as §1
# [5] = Thermodynamic solubility of the compound in FaSSGF at 1 mg/ml at pH 1.6 measured after 4 hrs; assay type: physicochemical; conditions: buffer, pH 1.6, 4 h; summary of the method: as §1
# [6] = Clearance in Sprague-Dawley rat blood at 1 mg/kg, iv measured upto 24 hrs by LC-MS analysis; assay type: ADME, organism-based; conditions: whole blood
# Summary of the method: (§2)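 Male Sprague-Dawley rats, two per route, single dose. IV: 1 mg/kg given as 1 mL/kg of a nominal 1 mg/mL formulation in vehicle. PO: 10 mg/kg given as 5 mL/kg of a 2 mg/mL formulation. PK parameters from noncompartmental analysis. Clearance expressed relative to rat liver blood flow of 80 mL/min/kg.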
# [7] = Clearance in Beagle dog assessed as liver blood flow at 1 mg/kg, iv measured upto 24 hrs by LC-MS analysis; assay type: ADME, organism-based, Canis lupus familiaris; conditions: in vivo
# [8] = Volume of distribution at steady state in Beagle dog at 1 mg/kg, po and 1 mg/kg, iv measured upto 24 hrs by LC-MS analysis; assay type: ADME, organism-based, Canis lupus familiaris; conditions: in vivo
# [9] = Oral bioavailability in Sprague-Dawley rat at 10 mg/kg measured upto 24 hrs by LC-MS analysis; assay type: ADME, organism-based; conditions: in vivo; summary of the method: as §2
# [10] = Oral bioavailability in Beagle dog at 1 mg/kg measured upto 24 hrs by LC-MS analysis; assay type: ADME, organism-based, Canis lupus familiaris; conditions: in vivo
# [11] = molecular target: Voltage-gated inwardly rectifying potassium channel KCNH2 (Homo sapiens, UniProt Q12809); experiment: Inhibition of hERG expressed in CHO cells by whole cell patch clamp assay; assay type: toxicity, cell-based
# Summary of the method: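 hERG K+ current recorded by automated whole-cell patch clamp in CHO cells stably expressing hERG. Concentrations tested up to a maximum of 33 μM.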
# [12] = molecular target: Cytochrome P450 2B6 (Homo sapiens, UniProt P20813); experiment: Inhibition of CYP2B6 in human liver microsomes assessed as reduction in hydroxybupropion metabolite formation incubated for 30 mins in presence of NADPH by LC-MS/MS analysis; assay type: ADME, Microsome
# [13] = molecular target: Cytochrome P450 2C9 (Homo sapiens, UniProt P11712); experiment: Inhibition of CYP2C9 in human liver microsomes assessed as reduction in 4 hydroxy-diclofenac metabolite formation incubated for 30 mins in presence of NADPH by LC-MS/MS analysis; assay type: ADME, Microsome
# [14] = molecular target: Cytochrome P450 2D6 (Homo sapiens, UniProt P10635); experiment: Inhibition of CYP2D6 in human liver microsomes assessed as reduction in dextrorphan metabolite formation incubated for 30 mins in presence of NADPH by LC-MS/MS analysis; assay type: ADME, Microsome
# [15] = molecular target: Cytochrome P450 3A4 (Homo sapiens, UniProt P08684); experiment: Inhibition of CYP3A4 in human liver microsomes assessed as reduction in 6beta-hydroxytestosterone metabolite formation using testosterone as substrate incubated for 30 mins in presence of NADPH by LC-MS/MS analysis; assay type: ADME, Microsome
# [16] = molecular target: Kallikrein-1 (Homo sapiens, UniProt P06870); experiment: Inhibition of human KLK1 preincubated for 5 mins followed by substrate addition by fluorometer analysis
# [17] = molecular target: Coagulation factor XII (Homo sapiens, UniProt P00748); experiment: Inhibition of human factor 12a preincubated for 5 mins followed by substrate addition by fluorometer analysis
# Summary of the method: (§3)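 Each protease (commercial, typically purified from human plasma) was preincubated with inhibitor for 5 min, then a fluorogenic substrate specific to that enzyme was added. Cleavage was followed kinetically by fluorometry. IC50 came from a four-parameter logistic fit to the normalized rate of fluorescence increase.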
# [18] = molecular target: Coagulation factor XI (Homo sapiens, UniProt P03951); experiment: Inhibition of human factor 11a preincubated for 5 mins followed by substrate addition by fluorometer analysis
# Summary of the method: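 Enzyme from the selectivity panel of serine proteases, typically purified from human plasma. The inhibitor was preincubated with the enzyme for 5 min before a protease-specific fluorogenic substrate was added. Substrate cleavage was followed kinetically. IC50 came from a four-parameter logistic fit to the normalized rate of fluorescence increase.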
# [19] = molecular target: Plasminogen (Homo sapiens, UniProt P00747); experiment: Inhibition of human plasmin preincubated for 5 mins followed by substrate addition by fluorometer analysis; summary of the method: as §3
# [20] = molecular target: Prothrombin (Homo sapiens, UniProt P00734); experiment: Inhibition of human thrombin preincubated for 5 mins followed by substrate addition by fluorometer analysis; summary of the method: as §3
# [21] = molecular target: Beta-secretase 1 (Homo sapiens, UniProt P56817); experiment: Inhibition of human beta-secretase 1 preincubated for 5 mins followed by substrate addition by fluorometer analysis
# [22] = molecular target: Cathepsin D (Homo sapiens, UniProt P07339); experiment: Inhibition of human Cathepsin D preincubated for 5 mins followed by substrate addition by fluorometer analysis
# [23] = molecular target: Cathepsin G (Homo sapiens, UniProt P08311); experiment: Inhibition of human Cathepsin G preincubated for 5 mins followed by substrate addition by fluorometer analysis; summary of the method: as §3
# [24] = molecular target: Renin (Homo sapiens, UniProt P00797); experiment: Inhibition of human renin preincubated for 5 mins followed by substrate addition by fluorometer analysis
# [25] = molecular target: Tryptase (Homo sapiens, UniProt Q9BZJ3+Q15661+Q9NRR2); experiment: Inhibition of human tryptase preincubated for 5 mins followed by substrate addition by fluorometer analysis; assay type: protein assay
# Summary of the method: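 Human proteases, typically purified from plasma, preincubated with compound for 5 min. A protease-specific fluorogenic substrate was then added and cleavage followed kinetically on a fluorometer. IC50 from a four-parameter logistic fit to the normalized rate of fluorescence increase.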
# [26] = Genotoxicity in Salmonella typhimurium by non-GLP bacterial mutagenicity Ames test; assay type: toxicity; conditions: salmonella enterica subsp. enterica serovar typhimurium
# Sequence of Coagulation factor XII (P00748 20-372 limits assumed): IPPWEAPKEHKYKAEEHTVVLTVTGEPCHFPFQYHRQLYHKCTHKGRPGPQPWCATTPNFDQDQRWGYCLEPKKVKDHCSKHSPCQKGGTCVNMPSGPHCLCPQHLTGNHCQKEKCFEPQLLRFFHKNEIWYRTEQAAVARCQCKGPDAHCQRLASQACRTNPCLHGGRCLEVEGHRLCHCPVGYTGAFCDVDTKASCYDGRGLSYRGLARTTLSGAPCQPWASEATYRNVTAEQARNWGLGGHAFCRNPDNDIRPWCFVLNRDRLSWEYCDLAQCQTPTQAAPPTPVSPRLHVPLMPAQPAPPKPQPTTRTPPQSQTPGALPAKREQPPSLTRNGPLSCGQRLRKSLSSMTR
# Sequence of Coagulation factor XII (P00748 373-615 limits assumed): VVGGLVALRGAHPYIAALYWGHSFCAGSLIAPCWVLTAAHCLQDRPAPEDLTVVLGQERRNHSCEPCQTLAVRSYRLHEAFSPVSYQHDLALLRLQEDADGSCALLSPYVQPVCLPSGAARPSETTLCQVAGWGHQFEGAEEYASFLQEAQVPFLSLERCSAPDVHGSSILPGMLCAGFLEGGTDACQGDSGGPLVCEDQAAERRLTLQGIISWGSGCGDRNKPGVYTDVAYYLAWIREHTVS
# Sequence of Cathepsin G (P08311 whole entry): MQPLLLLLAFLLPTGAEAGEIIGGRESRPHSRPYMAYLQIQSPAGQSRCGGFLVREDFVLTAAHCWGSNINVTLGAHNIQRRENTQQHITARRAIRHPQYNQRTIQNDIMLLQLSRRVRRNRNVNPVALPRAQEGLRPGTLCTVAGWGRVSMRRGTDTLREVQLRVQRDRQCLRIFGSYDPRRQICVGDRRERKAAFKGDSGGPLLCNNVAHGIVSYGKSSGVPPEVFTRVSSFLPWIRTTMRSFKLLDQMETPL
# Sequence of Cytochrome P450 2C9 (P11712 whole entry): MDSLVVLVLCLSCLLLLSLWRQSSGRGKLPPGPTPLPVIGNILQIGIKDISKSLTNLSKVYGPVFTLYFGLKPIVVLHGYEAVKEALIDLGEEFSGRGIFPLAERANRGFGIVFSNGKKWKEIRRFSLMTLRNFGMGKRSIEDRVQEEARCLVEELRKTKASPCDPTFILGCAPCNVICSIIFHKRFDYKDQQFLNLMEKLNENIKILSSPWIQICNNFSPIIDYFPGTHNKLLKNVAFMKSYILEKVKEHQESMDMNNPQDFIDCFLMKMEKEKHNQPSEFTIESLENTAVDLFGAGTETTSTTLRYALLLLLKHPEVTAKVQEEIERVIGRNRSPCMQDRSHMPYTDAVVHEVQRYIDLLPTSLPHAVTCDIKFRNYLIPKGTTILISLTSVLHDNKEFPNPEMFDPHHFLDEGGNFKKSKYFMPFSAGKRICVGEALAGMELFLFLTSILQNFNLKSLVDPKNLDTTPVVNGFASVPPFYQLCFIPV
# Sequence of Voltage-gated inwardly rectifying potassium channel KCNH2 (Q12809 whole entry): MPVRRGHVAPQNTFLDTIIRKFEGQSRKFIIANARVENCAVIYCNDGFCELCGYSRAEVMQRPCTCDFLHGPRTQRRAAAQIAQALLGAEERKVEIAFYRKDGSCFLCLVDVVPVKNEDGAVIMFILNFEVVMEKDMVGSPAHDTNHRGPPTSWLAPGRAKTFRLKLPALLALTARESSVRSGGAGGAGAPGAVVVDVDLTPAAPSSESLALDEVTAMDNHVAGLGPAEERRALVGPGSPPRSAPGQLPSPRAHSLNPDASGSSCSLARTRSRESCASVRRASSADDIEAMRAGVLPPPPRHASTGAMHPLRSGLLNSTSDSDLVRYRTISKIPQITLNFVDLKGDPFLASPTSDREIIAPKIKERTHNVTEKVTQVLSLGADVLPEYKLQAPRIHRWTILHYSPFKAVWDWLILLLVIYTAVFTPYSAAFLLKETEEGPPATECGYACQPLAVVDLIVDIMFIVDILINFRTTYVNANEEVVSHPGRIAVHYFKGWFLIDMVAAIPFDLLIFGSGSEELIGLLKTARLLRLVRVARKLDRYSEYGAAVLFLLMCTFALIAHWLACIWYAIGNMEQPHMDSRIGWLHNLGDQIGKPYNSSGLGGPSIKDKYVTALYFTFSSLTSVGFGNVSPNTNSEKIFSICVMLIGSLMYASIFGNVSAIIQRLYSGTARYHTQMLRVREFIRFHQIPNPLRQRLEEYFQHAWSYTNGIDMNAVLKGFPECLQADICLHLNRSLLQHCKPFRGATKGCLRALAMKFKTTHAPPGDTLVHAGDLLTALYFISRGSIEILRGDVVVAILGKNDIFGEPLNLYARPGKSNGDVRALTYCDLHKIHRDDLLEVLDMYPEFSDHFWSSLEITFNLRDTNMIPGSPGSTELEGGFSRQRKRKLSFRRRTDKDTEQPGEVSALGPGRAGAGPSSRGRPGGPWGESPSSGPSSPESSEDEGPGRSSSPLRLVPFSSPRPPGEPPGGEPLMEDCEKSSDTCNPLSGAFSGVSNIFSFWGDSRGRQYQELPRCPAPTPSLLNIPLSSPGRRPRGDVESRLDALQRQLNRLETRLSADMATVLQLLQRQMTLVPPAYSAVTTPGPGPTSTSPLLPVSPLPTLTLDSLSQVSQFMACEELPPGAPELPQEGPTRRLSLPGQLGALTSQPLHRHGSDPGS
# Sequence of Beta-secretase 1 (P56817 whole entry): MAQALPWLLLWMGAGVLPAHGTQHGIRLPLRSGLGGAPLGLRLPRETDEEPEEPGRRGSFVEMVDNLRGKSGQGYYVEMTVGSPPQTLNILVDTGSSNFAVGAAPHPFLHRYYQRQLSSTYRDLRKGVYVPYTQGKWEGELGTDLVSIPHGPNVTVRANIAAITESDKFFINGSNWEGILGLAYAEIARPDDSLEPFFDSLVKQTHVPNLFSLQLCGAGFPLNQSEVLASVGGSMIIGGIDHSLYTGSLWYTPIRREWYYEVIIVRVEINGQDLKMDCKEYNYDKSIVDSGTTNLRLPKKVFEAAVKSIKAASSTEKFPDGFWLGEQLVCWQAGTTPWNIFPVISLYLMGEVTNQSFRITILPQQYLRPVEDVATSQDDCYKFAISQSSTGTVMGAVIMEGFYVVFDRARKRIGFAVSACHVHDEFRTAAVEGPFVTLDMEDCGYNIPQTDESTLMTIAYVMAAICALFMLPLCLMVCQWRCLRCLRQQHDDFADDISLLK
# Sequence of Cathepsin D (P07339 65-162 limits assumed): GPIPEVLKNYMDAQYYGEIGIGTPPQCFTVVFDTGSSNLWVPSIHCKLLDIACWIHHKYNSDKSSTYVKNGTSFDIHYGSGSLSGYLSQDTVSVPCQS
# Sequence of Cathepsin D (P07339 169-412 limits assumed): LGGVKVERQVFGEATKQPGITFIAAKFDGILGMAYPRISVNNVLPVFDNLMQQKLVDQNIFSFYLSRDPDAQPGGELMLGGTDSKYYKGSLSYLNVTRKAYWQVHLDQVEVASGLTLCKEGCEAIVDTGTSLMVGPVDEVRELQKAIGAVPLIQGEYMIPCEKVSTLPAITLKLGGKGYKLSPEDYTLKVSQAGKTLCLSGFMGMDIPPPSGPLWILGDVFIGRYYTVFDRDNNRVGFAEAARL
# Sequence of Cytochrome P450 3A4 (P08684 whole entry): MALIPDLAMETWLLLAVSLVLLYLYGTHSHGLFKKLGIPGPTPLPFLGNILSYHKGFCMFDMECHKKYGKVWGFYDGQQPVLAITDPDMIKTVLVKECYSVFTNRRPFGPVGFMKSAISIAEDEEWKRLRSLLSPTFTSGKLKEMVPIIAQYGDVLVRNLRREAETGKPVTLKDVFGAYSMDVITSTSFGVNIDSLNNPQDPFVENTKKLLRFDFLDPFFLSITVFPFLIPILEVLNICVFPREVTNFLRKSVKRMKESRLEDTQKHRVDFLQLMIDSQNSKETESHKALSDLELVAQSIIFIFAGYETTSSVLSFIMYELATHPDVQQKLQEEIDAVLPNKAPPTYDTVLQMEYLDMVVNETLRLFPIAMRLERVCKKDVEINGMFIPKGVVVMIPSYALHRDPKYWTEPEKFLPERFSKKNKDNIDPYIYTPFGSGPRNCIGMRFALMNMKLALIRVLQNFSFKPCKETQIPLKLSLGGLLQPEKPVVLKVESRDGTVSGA
# Sequence of Cytochrome P450 2D6 (P10635 whole entry): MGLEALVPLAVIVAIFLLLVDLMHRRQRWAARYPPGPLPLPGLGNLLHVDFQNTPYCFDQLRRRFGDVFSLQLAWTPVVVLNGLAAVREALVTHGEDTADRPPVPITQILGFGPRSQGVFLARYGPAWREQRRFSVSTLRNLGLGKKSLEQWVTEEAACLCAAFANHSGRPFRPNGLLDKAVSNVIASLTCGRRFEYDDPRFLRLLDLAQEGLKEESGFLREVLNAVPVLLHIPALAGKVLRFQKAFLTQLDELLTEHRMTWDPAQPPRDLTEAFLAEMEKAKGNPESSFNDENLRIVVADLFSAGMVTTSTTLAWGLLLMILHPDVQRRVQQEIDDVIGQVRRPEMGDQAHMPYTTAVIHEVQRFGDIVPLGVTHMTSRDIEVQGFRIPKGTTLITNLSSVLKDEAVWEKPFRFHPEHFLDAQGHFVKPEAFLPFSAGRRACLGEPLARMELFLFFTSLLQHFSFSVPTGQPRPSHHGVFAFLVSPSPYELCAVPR
# Sequence of Renin (P00797 whole entry): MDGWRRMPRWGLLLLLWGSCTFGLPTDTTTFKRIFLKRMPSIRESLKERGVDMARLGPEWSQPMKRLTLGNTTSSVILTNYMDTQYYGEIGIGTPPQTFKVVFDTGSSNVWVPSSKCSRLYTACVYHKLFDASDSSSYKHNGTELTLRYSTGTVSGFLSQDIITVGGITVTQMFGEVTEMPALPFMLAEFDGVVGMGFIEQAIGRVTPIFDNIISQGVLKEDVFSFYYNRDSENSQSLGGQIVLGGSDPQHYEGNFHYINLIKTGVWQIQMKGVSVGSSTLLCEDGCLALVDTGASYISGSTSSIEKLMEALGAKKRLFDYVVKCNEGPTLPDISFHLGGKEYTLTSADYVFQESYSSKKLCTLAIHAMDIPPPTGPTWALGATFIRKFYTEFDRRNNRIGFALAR
compound,measurement,setting,value
COCc1nn(Cc2ccc(Cn3ccccc3=O)cc2)cc1C(=O)NCc1nccc(OC)c1F [SEBETRALSTAT],Papp,[1],9 10^-6 cm/s
same,microsomal intrinsic clearance,[2],14 µL/min
same,Therm_solubility,[3],110 µg/mL
same,Therm_solubility,[4],220 µg/mL
same,Therm_solubility,[5],> 1000 µg/mL
same,clearance,[6],20.9 mL/min/kg
same,LBF,[7],33%
same,Vdss,[8],0.65 L/kg
same,F,[9],82%
same,F,[10],34%
same,pIC50,[11],< 4.48
same,pIC50,[12],< 4.60
same,pIC50,[13],< 4.60
same,pIC50,[14],< 4.60
same,pIC50,[15],< 4.60
same,pIC50,[16],< 4.40
same,pIC50,[17],< 4.40
same,pIC50,[18],< 4.40
same,pIC50,[19],< 4.40
same,pIC50,[20],< 4.40
same,pIC50,[21],< 5.00
same,pIC50,[22],< 5.00
same,pIC50,[23],< 5.00
same,pIC50,[24],< 5.00
same,IC50,[25],> 10 µM
same,Activity,[26],Non-Toxic
